Laboratory results published in ChEMBL document CHEMBL3797186, “Single Residue Substitutions That Confer Voltage-Gated Sodium Ion Channel Subtype Selectivity in the NaV1.7 Inhibitory Peptide GpTx-1” (J Med Chem, 2016).
Positions of bridges follow the written chain, without caps; N, C: chain ends. Residues, ends and D or L forms follow the SMILES beside them.

How the values were obtained:
[1] = target: Sodium channel protein type 9 subunit alpha (Homo sapiens, UniProt Q15858); assay: Inhibition of human Nav1.7 expressed in HEK293 cells assessed as inward peak current by ion-works quattro patch clamp electrophysiology method; format: cell-based
Sodium channel protein type 9 subunit alpha, sequence (Q15858 whole entry): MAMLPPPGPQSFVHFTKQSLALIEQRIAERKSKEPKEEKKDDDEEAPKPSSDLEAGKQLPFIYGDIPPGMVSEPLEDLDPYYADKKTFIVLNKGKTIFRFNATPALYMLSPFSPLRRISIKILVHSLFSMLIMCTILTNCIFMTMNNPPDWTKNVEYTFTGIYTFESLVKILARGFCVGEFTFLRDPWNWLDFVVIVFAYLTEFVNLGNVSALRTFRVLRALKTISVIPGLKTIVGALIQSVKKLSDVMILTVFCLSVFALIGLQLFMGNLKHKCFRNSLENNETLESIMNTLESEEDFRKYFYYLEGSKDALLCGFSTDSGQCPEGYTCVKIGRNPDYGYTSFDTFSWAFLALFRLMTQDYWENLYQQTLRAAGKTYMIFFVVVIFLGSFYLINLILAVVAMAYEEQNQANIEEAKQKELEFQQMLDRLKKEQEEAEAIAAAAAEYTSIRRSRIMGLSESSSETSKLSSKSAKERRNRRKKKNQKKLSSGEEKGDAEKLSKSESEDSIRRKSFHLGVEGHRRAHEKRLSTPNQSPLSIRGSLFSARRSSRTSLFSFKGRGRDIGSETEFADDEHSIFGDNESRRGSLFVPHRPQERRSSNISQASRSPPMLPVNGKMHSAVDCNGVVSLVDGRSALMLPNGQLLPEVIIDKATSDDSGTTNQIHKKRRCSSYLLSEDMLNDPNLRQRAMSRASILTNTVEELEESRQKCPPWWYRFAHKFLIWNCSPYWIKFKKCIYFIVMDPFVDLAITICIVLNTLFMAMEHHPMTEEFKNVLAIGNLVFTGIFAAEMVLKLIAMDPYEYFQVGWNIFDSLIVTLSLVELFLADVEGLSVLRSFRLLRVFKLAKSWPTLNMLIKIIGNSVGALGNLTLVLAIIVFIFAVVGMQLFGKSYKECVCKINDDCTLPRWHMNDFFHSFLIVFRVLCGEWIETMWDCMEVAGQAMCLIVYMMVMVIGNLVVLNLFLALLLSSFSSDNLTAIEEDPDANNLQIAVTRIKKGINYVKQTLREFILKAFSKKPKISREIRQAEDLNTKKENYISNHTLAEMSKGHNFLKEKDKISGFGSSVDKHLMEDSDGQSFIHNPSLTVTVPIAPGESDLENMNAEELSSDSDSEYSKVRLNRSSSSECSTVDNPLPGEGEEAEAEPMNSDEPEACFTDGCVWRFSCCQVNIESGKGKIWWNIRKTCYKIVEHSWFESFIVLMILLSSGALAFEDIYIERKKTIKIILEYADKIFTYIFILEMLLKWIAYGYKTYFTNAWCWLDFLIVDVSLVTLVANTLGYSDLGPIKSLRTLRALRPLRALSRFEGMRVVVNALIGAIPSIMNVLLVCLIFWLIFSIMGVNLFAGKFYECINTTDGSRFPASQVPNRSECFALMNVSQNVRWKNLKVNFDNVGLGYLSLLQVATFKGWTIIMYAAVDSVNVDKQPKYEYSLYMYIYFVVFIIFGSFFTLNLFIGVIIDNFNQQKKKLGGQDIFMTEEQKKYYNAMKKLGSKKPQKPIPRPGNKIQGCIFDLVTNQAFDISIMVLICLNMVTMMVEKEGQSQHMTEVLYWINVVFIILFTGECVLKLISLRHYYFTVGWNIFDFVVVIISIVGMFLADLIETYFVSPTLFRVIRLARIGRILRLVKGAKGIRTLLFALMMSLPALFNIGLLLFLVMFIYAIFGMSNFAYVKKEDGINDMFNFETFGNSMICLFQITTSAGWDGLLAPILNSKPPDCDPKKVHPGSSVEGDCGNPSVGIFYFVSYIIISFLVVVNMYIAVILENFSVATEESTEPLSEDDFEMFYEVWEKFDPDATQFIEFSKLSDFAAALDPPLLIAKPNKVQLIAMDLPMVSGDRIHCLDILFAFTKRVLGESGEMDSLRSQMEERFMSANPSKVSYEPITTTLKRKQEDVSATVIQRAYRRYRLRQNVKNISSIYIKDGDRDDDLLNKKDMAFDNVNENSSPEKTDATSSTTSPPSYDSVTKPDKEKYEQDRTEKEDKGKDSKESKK

[2] = target: Sodium channel protein type 5 subunit alpha (Homo sapiens, UniProt Q14524); assay: Inhibition of human Nav1.5 expressed in HEK293 cells assessed as inward peak current by ion-works quattro patch clamp electrophysiology method; format: cell-based
Sodium channel protein type 5 subunit alpha, sequence (Q14524 whole entry): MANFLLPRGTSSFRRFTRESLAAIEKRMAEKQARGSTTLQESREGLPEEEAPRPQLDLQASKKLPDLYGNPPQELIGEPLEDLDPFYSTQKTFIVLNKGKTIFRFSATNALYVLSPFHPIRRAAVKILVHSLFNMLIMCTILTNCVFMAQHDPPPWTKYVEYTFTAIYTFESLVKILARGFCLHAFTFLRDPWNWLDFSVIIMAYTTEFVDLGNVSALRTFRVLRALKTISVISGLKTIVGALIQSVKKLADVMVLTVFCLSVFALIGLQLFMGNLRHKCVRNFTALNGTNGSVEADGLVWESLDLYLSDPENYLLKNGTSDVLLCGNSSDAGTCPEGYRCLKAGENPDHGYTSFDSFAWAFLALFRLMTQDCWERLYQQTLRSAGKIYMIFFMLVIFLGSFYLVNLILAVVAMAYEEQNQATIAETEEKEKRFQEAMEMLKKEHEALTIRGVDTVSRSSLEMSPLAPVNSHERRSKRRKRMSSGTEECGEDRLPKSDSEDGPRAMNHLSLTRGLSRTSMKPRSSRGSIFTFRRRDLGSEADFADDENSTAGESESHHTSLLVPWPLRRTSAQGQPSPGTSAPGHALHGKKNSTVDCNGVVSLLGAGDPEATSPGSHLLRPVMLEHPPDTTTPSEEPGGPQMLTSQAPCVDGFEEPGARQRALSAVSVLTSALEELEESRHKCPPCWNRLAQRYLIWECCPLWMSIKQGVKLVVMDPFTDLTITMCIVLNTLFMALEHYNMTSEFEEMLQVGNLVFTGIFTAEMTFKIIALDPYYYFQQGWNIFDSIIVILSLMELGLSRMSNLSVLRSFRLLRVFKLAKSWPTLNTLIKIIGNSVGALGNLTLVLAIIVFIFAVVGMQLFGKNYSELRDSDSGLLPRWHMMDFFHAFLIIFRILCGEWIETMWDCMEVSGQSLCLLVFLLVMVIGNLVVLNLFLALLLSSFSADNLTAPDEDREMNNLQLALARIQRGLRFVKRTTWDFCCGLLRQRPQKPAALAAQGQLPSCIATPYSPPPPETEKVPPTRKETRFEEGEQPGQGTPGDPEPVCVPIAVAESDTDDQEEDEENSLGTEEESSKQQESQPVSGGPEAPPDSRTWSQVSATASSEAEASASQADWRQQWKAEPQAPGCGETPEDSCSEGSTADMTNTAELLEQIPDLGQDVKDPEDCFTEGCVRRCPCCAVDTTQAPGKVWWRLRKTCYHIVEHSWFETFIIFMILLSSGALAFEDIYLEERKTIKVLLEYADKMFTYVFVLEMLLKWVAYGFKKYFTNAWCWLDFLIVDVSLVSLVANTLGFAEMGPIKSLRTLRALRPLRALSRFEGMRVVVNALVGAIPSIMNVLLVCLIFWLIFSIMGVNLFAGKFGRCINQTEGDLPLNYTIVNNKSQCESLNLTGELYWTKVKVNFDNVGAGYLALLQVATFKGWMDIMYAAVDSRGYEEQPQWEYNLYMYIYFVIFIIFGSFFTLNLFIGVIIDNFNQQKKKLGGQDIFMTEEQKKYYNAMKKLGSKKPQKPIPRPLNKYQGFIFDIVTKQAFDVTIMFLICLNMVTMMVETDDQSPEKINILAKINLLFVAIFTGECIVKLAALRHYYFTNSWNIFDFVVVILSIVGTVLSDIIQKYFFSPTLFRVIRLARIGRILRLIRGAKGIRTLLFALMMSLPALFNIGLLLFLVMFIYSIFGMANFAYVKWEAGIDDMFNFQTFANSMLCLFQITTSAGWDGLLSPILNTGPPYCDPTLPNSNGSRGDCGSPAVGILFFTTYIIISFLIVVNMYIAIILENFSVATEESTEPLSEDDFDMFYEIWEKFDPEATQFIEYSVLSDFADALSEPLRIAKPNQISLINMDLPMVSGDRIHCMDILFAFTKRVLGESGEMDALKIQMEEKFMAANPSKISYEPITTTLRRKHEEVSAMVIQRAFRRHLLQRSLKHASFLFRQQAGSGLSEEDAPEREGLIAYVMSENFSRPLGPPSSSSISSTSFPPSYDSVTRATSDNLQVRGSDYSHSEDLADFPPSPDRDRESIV
Procedure, shortened: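 Stable HEK293 line expressing human NaV1.5, recorded by population patch clamp on the IonWorks Quattro.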

SMILES	IC50 [1] [µM]	IC50 [2] [µM]
CC[C@H](C)[C@@H]1NC(=O)[C@@H]2CSSC[C@@H]3NC(=O)[C@H](C(C)C)NC(=O)[C@H](CC(C)C)NC(=O)[C@H](CC(N)=O)NC(=O)[C@@H]4CCCN4C(=O)[C@H](CCCNC(=N)N)NC(=O)[C@H](CSSC[C@H](NC(=O)[C@@H](N)CC(=O)O)C(=O)N[C@@H](CC(C)C)C(=O)NCC(=O)N[C@@H](CCC(=O)O)C(=O)N[C@@H](CCSC)C(=O)N[C@@H](CCCNC(=N)N)C(=O)N[C@@H](CCCCN)C(=O)N2)NC(=O)[C@H](CSSC[C@@H](C(=O)N[C@@H](CCCCN)C(=O)N[C@@H](Cc2ccc(O)cc2)C(=O)N[C@H](C(=O)N[C@@H](Cc2ccccc2)C(N)=O)C(C)C)NC(=O)[C@H](Cc2c[nH]c4ccccc24)NC(=O)[C@H](CCCCN)NC(=O)[C@H](Cc2cnc[nH]2)NC(=O)[C@H]([C@@H](C)O)NC(=O)[C@H](CCCNC(=N)N)NC(=O)[C@H](CO)NC3=O)NC(=O)[C@H](CCCCN)NC(=O)[C@H](CC(=O)O)NC(=O)[C@H](CC(N)=O)NC(=O)[C@H](CC(=O)O)NC(=O)[C@@H]2CCCN2C1=O (H-DCLGEMRKCIPDNDKCCRPNLVCSRTHKWCKYVF-NH2; disulfide 2-17, 9-23, 16-30)	> 5	> 5
CC[C@H](C)[C@@H]1NC(=O)[C@H]2CSSC[C@H]3NC(=O)[C@H](C(C)C)NC(=O)[C@H](CC(C)C)NC(=O)[C@H](CC(N)=O)NC(=O)[C@@H]4CCCN4C(=O)[C@H](CCCNC(=N)N)NC(=O)[C@H](CSSC[C@H](NC(=O)[C@@H](N)CC(=O)O)C(=O)N[C@@H](CC(C)C)C(=O)NCC(=O)N[C@@H](Cc4ccccc4)C(=O)N[C@@H](CCSC)C(=O)N[C@@H](CCCNC(=N)N)C(=O)N[C@@H](CCCCN)C(=O)N2)NC(=O)[C@@H](CSSC[C@@H](C(=O)N[C@@H](C)C(=O)N[C@@H](Cc2ccc(O)cc2)C(=O)N[C@H](C(=O)N[C@@H](Cc2ccccc2)C(N)=O)C(C)C)NC(=O)[C@H](Cc2c[nH]c4ccccc24)NC(=O)[C@H](CCCCN)NC(=O)[C@H](Cc2cnc[nH]2)NC(=O)[C@H]([C@@H](C)O)NC(=O)[C@H](CCCNC(=N)N)NC(=O)[C@H](CO)NC3=O)NC(=O)[C@H](CCCCN)NC(=O)[C@H](CC(=O)O)NC(=O)[C@H](CC(N)=O)NC(=O)[C@H](CC(=O)O)NC(=O)[C@@H]2CCCN2C1=O	> 5	> 5
CC[C@H](C)[C@@H]1NC(=O)[C@@H]2CSSC[C@@H]3NC(=O)[C@H](C(C)C)NC(=O)[C@H](CC(C)C)NC(=O)[C@H](CC(N)=O)NC(=O)[C@@H]4CCCN4C(=O)[C@H](CCCNC(=N)N)NC(=O)[C@H](CSSC[C@H](NC(=O)[C@@H](N)CC(=O)O)C(=O)N[C@@H](CC(C)C)C(=O)NCC(=O)N[C@@H](Cc4ccccc4)C(=O)N[C@@H](CCCNC(=N)N)C(=O)N[C@@H](CCCNC(=N)N)C(=O)N[C@@H](CCCCN)C(=O)N2)NC(=O)[C@H](CSSC[C@@H](C(=O)N[C@@H](CCCCN)C(=O)N[C@@H](Cc2ccc(O)cc2)C(=O)N[C@H](C(=O)N[C@@H](Cc2ccccc2)C(N)=O)C(C)C)NC(=O)[C@H](Cc2c[nH]c4ccccc24)NC(=O)[C@H](CCCCN)NC(=O)[C@H](Cc2cnc[nH]2)NC(=O)[C@H]([C@@H](C)O)NC(=O)[C@H](CCCNC(=N)N)NC(=O)[C@H](CO)NC3=O)NC(=O)[C@H](CCCCN)NC(=O)[C@H](CC(=O)O)NC(=O)[C@H](CC(N)=O)NC(=O)[C@H](CC(=O)O)NC(=O)[C@@H]2CCCN2C1=O (H-DCLGFRRKCIPDNDKCCRPNLVCSRTHKWCKYVF-NH2; disulfide 2-17, 9-23, 16-30)	> 4.9	> 5
CC[C@H](C)[C@@H]1NC(=O)[C@@H]2CSSC[C@@H]3NC(=O)[C@H](C(C)C)NC(=O)[C@H](CC(C)C)NC(=O)[C@H](CC(N)=O)NC(=O)[C@@H]4CCCN4C(=O)[C@H](CCCNC(=N)N)NC(=O)[C@H](CSSC[C@H](NC(=O)[C@@H](N)CC(=O)O)C(=O)N[C@@H](CCCCN)C(=O)NCC(=O)N[C@@H](Cc4ccccc4)C(=O)N[C@@H](CCSC)C(=O)N[C@@H](CCCNC(=N)N)C(=O)N[C@@H](CCCCN)C(=O)N2)NC(=O)[C@H](CSSC[C@@H](C(=O)N[C@@H](CCCCN)C(=O)N[C@@H](Cc2ccc(O)cc2)C(=O)N[C@H](C(=O)N[C@@H](Cc2ccccc2)C(N)=O)C(C)C)NC(=O)[C@H](Cc2c[nH]c4ccccc24)NC(=O)[C@H](CCCCN)NC(=O)[C@H](Cc2cnc[nH]2)NC(=O)[C@H]([C@@H](C)O)NC(=O)[C@H](CCCNC(=N)N)NC(=O)[C@H](CO)NC3=O)NC(=O)[C@H](CCCCN)NC(=O)[C@H](CC(=O)O)NC(=O)[C@H](CC(N)=O)NC(=O)[C@H](CC(=O)O)NC(=O)[C@@H]2CCCN2C1=O (H-DCKGFMRKCIPDNDKCCRPNLVCSRTHKWCKYVF-NH2; disulfide 2-17, 9-23, 16-30)	0.12	> 5
CC[C@H](C)[C@@H]1NC(=O)[C@@H]2CSSC[C@@H]3NC(=O)[C@H](C(C)C)NC(=O)[C@H](CC(C)C)NC(=O)[C@H](CC(N)=O)NC(=O)[C@@H]4CCCN4C(=O)[C@H](CCCNC(=N)N)NC(=O)[C@H](CSSC[C@H](NC(=O)[C@@H](N)Cc4c[nH]c5ccccc45)C(=O)N[C@@H](CC(C)C)C(=O)NCC(=O)N[C@@H](Cc4ccccc4)C(=O)N[C@@H](CCSC)C(=O)N[C@@H](CCCNC(=N)N)C(=O)N[C@@H](CCCCN)C(=O)N2)NC(=O)[C@H](CSSC[C@@H](C(=O)N[C@@H](CCCCN)C(=O)N[C@@H](Cc2ccc(O)cc2)C(=O)N[C@H](C(=O)N[C@@H](Cc2ccccc2)C(N)=O)C(C)C)NC(=O)[C@H](Cc2c[nH]c4ccccc24)NC(=O)[C@H](CCCCN)NC(=O)[C@H](Cc2cnc[nH]2)NC(=O)[C@H]([C@@H](C)O)NC(=O)[C@H](CCCNC(=N)N)NC(=O)[C@H](CO)NC3=O)NC(=O)[C@H](CCCCN)NC(=O)[C@H](CC(=O)O)NC(=O)[C@H](CC(N)=O)NC(=O)[C@H](CC(=O)O)NC(=O)[C@@H]2CCCN2C1=O (H-WCLGFMRKCIPDNDKCCRPNLVCSRTHKWCKYVF-NH2; disulfide 2-17, 9-23, 16-30)	0.07	> 5
CC[C@H](C)[C@@H]1NC(=O)[C@@H]2CSSC[C@@H]3NC(=O)[C@H](C(C)C)NC(=O)[C@H](CC(C)C)NC(=O)[C@H](CC(N)=O)NC(=O)[C@@H]4CCCN4C(=O)[C@H](CCCNC(=N)N)NC(=O)[C@H](CSSC[C@H](NC(=O)[C@@H](N)CC(=O)O)C(=O)N[C@@H](CC(C)C)C(=O)NCC(=O)N[C@@H](Cc4ccccc4)C(=O)N[C@@H](CCSC)C(=O)N[C@@H](CCCNC(=N)N)C(=O)N[C@@H](CCCCN)C(=O)N2)NC(=O)[C@H](CSSC[C@@H](C(=O)N[C@@H](CCCCN)C(=O)N[C@@H](Cc2ccc(O)cc2)C(=O)N[C@H](C(=O)N[C@@H](Cc2ccccc2)C(N)=O)C(C)C)NC(=O)[C@H](Cc2c[nH]c4ccccc24)NC(=O)[C@H](CCCCN)NC(=O)[C@H](Cc2cnc[nH]2)NC(=O)[C@H]([C@@H](C)O)NC(=O)[C@H](CCCNC(=N)N)NC(=O)[C@H](CO)NC3=O)NC(=O)[C@H](CCCCN)NC(=O)[C@H](CC(=O)O)NC(=O)[C@H](CCC(=O)O)NC(=O)[C@H](CC(=O)O)NC(=O)[C@@H]2CCCN2C1=O (H-DCLGFMRKCIPDEDKCCRPNLVCSRTHKWCKYVF-NH2; disulfide 2-17, 9-23, 16-30)	0.28	> 5
